This note sets out measurements from ChEMBL document CHEMBL4725355, “Design, Synthesis, and Preclinical Evaluation of 3-Methyl-6-(5-thiophenyl)-1,3-dihydro-imidazo[4,5-b]pyridin-2-ones as Selective GluN2B Negative Allosteric Modulators for the Treatment of Mood Disorders” (J Med Chem, 2020).

Data set [1] in a line: Drug level in Sprague-Dawley rat brain hippocampus at 0.03 mg/kg, iv after 30 min by LC-MS/MS analysis. Format: ADME, organism-based. Particulars: read-out: Drug uptake. Put shortly: (§1)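 Single i.v. dose of 0.03 mg/kg in 50% (w/v) PEG/water, pH 7.4; rats n=3 per group, killed at 5, 10, 30, 60 and 120 min. Cerebellum, cortex, striatum and hippocampus dissected, weighed and homogenized; drug quantified by LC-MS/MS and normalized to tissue weight. P<0.05 taken as significant versus cerebellum.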

Data set [2] is described as follows: Clearance in mouse at 0.5 mg/kg, iv by LC-MS/MS analysis. Particulars: in vivo. Format: ADME, organism-based.
Data set [3] can be described thus: Ex vivo receptor occupancy at GluN2B in po dosed Sprague-Dawley rat assessed as 3-[3H] 1-(azetidin-1-yl)-2-[6-(4-fluoro-3-methyl-phenyl)pyrrolo[3,2-b]pyridin-1-yl]-ethanone labelling measured after 60 mins by autoradiography. Format: functional, organism-based. Put shortly:
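Oral dosing at 8 dose levels in 20% HP-β-CD; 3 rats per group. GluN2B occupancy in hippocampus measured 60 min post dose by ex vivo radiotracer autoradiography and calculated versus naïve controls, mean ± SEM. Plasma concentrations paired with occupancy to derive EC50 and dose ED50.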

The nature of data set [4]: Efflux ratio of apparent permeability across basolateral to apical side over apical to basolateral side in MDCK-MDR1 cells at 5 uM measured after 60 mins by LC-MS/MS analysis. Format: ADME, cell-based, Canis lupus familiaris. Particulars: dog. In short, it runs like this:
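MDCK-MDR1 cells, passages 6-30, seeded at 3.4×10^5 cells/cm² and cultured 3 days. Test compound at 5 µM final (1% DMSO) in HBSS, pH 7.4, applied to the donor side. A→B and B→A runs at 37 °C for 60 min, in duplicate, quantified by LC/MS/MS. Efflux ratio taken as B-A/A-B; monolayer integrity checked by lucifer yellow.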

Data set [5] is described as follows: Intrinsic clearance in human liver microsomes at 1 uM after 5 to 60 mins in presence of NADPH by LC-MS/MS analysis. Format: ADME, Microsome. Particulars: time 5-60 min, read-out: CLH.
The nature of data set [6]: Drug level in Sprague-Dawley rat brain striatum at 0.03 mg/kg, iv after 120 min by LC-MS/MS analysis. Format: ADME, organism-based. Particulars: read-out: Drug uptake. In short, it runs like this: as §1
Data set [7] can be described thus: Protein binding in human plasma assessed as unbound fraction at 0.5 uM after 6 hrs by equilibrium dialysis method. Format: ADME, cell-free.
Data set [8] in a line: Displacement of 3-[3H] 1-(azetidin-1-yl)-2-[6-(4-fluoro-3-methyl-phenyl)pyrrolo[3,2-b]pyridin-1-yl]ethanone from GluN1a/GluN2B receptor in […] measured after 2 hrs by liquid scintillation counting method. Format: tissue-based, Cortex.
Data set [9] deals with T1, Cytochrome P450 3A4 (Homo sapiens, UniProt P08684). In words: Time-dependent inhibition of CYP3A4 in human liver microsomes at 10 uM using nifedipine as substrate by LC-MS/MS analysis. It is filed as ADME. In short, it runs like this:
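CYP3A4 time-dependent inhibition in human liver microsomes. The compound (0.4 to 10 μM) was tested with and without 30 min preincubation. IC50 was taken from percent activity remaining versus vehicle, averaged over two independent experiments. A >2-fold IC50 shift after preincubation was the threshold for time-dependent inhibition.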

Data set [10] in a line: Cmax in Sprague-Dawley rat brain at 3 mg/kg, po after 2 hrs by LC-MS/MS analysis. It is filed as ADME, organism-based. On the set-up: route oral, dose 3 mg/kg, time 2 hrs. Put shortly: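 Oral dose of 3 mg/kg in 20% HP-β-CD to rats. Brain concentration was measured alongside ex vivo GluN2B occupancy over a 6 h time course (0.5, 2 and 6 h), n=2.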
Data set [11] can be described thus: Clearance in monkey at 0.1 mg/kg, iv by LC-MS/MS analysis. Particulars: rhesus monkey, in vivo. It is filed as ADME, organism-based, Macaca mulatta.
Data set [12] in a line: Ratio of Cmax in Sprague-Dawley rat at 250 mg/kg, po administered via gavage after 24 hrs using HPMC formulation by LC-MS/MS analysis to EC70 for ex vivo receptor occupancy at GluN2B in po dosed Sprague-Dawley rat assessed as 3-[3H] 1-(azetidin-1-yl)-2-[6-(4-fluoro-3-methyl-phenyl)pyrrolo[3,2-b]pyridin-1-yl]-ethanone labelling. It is filed as ADME, organism-based.
The nature of data set [13]: Clearance in dog at 0.1 mg/kg, iv by LC-MS/MS analysis. Format: ADME, organism-based, Canis lupus familiaris. Particulars: in vivo.
Data set [14] is described as follows: Oral bioavailability in Sprague-Dawley rat at 2.5 mg/kg by LC-MS/MS analysis. It is filed as ADME, organism-based. Particulars: in vivo.
The next data set deals with T2, Cytochrome P450 1A2 (Homo sapiens, UniProt P05177).
T2 sequence (P05177 whole entry): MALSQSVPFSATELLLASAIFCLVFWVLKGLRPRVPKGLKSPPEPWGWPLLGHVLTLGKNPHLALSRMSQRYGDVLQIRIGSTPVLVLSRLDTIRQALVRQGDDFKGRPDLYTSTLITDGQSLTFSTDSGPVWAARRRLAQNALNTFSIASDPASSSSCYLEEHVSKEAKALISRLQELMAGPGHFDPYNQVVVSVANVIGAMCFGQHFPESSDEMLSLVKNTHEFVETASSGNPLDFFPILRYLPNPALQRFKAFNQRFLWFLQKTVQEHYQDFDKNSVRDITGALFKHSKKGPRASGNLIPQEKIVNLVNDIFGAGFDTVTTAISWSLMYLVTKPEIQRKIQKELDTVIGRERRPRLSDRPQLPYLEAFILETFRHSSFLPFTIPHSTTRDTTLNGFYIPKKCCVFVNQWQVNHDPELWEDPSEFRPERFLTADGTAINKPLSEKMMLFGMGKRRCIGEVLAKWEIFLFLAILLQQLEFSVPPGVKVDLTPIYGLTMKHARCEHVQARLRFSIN
In words: Inhibition of CYP1A2 in human liver microsomes using phenacetin as substrate measured after 15 mins by LC-MS/MS analysis. It is filed as ADME. Put shortly: (§2)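 Human liver microsomes incubated with isoform-specific probe substrates and the test compound at concentrations up to 20 µM. IC50 derived from inhibition of metabolite formation; mean of two independent experiments, with known specific inhibitors as positive controls.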

A short description of data set [15]: Tmax in monkey at 0.5 mg/kg, po by LC-MS/MS analysis. Format: ADME, organism-based, Macaca mulatta. Particulars: rhesus monkey, in vivo.
The target in data set [16] is T1, Cytochrome P450 3A4. The experiment in a line: Inhibition of CYP3A4 in human liver microsomes using testosterone as substrate measured after 15 mins by LC-MS/MS analysis. Format: ADME. In short, it runs like this:
as §2

A short description of data set [17]: Tmax in Sprague-Dawley rat at 0.5 mg/kg, iv or 2.5 mg/kg, po using 1:1 PEG-400/water formulation by LC-MS/MS analysis. Format: ADME, organism-based. Particulars: in vivo. Put shortly: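 Rat PK at 0.5 mg/kg i.v. and 2.5 mg/kg p.o., vehicle 1:1 PEG400/water. n=3, values given as mean ± SD.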
The nature of data set [18]: Metabolic stability in human liver microsomes assessed as extraction ratio at 1 uM after 5 to 60 mins in presence of NADPH by LC-MS/MS analysis. It is filed as ADME, Microsome. Particulars: time 5-60 min, read-out: ERH. In short, it runs like this: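 Human and rat liver microsomes, run in duplicate; stability reported as microsomal extraction ratio.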
The nature of data set [19]: Tmax in Sprague-Dawley rat at 125 mg/kg, po administered via gavage after 24 hrs using HPMC formulation by LC-MS/MS analysis. Format: ADME, organism-based. Particulars: in vivo. In short, it runs like this: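 Single oral gavage of a 5% HPMC suspension at 125, 250, 500 or 1000 mg/kg to male Sprague Dawley rats, 3 per group. Plasma was sampled at 6 time points from 0.5 to 24 h.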

Setting [20] is: Rattus norvegicus, Sprague-Dawley, po, 1 h, time 60 min.

Values after ≈ are worked out from the molar mass of the structure shown.

T1 sequence (P08684 whole entry): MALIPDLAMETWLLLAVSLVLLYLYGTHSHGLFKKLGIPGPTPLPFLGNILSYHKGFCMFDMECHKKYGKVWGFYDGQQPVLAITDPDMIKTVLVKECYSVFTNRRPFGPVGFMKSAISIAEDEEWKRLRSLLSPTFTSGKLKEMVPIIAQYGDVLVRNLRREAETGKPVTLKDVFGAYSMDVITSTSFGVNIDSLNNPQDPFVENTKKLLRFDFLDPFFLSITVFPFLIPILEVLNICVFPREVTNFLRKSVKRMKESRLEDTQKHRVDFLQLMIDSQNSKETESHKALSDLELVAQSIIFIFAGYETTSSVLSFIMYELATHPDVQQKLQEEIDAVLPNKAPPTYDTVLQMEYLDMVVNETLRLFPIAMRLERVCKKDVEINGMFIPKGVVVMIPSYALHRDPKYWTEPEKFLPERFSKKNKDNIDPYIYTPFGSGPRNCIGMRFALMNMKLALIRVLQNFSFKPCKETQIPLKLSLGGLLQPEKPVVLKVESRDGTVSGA

`Cn1c(=O)n(CC(=O)N2CCC2)c2cc(-c3ccc(C(F)(F)F)s3)cnc21`: in data set [1], the concentration at 0.5 h turned out to be 22.7 ng/mL. The values for the clearance in data set [2], in [11] and in [13] were 54 mL/min/kg, 9 mL/min/kg and 17 mL/min/kg, respectively. Also, the EC50 in data set [3] (Rattus norvegicus, Sprague-Dawley) came to 0.407 µg/mL (≈ 1.03 µM). Further, the ED50 in data set [3] (setting [20]) worked out at 0.86 mg/kg. Also, the ED70 in data set [3] (setting [20]) stood at 1.44 mg/kg. In addition, the EC70 in [3] (time 60 min, 1 h) is 0.716 µg/mL (≈ 1.81 µM). For the same molecule, the fEC70 in data set [3] (time 60 min, 1 h) was 40 ng/mL. Further, the efflux ratio at 1 h, 5 µM in data set [4] was found to be 2.1. Also, the microsomal CLint at 1 µM in data set [5] was determined as 5.4 µL/min/mg. Besides, the concentration at 2 h in data set [6] amounted to 9.8 ng/mL. The fraction unbound at 6 h, 0.5 µM in [7] was 0.046. In data set [8], the affinity, expressed as Ki, was 0.015 µM. Further, the TDI entry at Cytochrome P450 3A4 [9] is on record as “Not Active”. In [10], the concentration peaked (Cmax) at 765 ng/g. Further, the Ratio in [12] turned out to be 8. Besides, in [14], the bioavailability came to 132%. The IC50 against Cytochrome P450 1A2 and against Cytochrome P450 3A4 [16] was more than 50 µM each time. The results for the Tmax in data set [15], in data set [17] and in data set [19] were 1 h, 1.3 h and 2.7 h, respectively. In addition, the hepatic extraction ratio at 1 µM in data set [18] was less than 0.3.
